In ChEMBL document CHEMBL3994667, “Small Molecule Lysyl Oxidase-like 2 (LOXL2) Inhibitors: The Identification of an Inhibitor Selective for LOXL2 over LOX” (ACS Med Chem Lett, 2017):
pIC50: −log10 of the molar value. Activity calls are given as the source filed them. The calls are words filed in the database; no cut-off is given here.

What was measured:
[1] = target: T1, Lysyl oxidase homolog 2 (Rattus norvegicus, UniProt B5DF27); assay: Inhibition of full length recombinant rat LOXL2 expressed in CHO cells assessed as reduction in H2O2 production using DAP as substrate preincubated for 2 hrs followed by substrate addition measured every 2 minutes for 50 minutes in presence of BSA by Amplex red dye based fluorescence assay
T1 sequence (B5DF27 whole entry): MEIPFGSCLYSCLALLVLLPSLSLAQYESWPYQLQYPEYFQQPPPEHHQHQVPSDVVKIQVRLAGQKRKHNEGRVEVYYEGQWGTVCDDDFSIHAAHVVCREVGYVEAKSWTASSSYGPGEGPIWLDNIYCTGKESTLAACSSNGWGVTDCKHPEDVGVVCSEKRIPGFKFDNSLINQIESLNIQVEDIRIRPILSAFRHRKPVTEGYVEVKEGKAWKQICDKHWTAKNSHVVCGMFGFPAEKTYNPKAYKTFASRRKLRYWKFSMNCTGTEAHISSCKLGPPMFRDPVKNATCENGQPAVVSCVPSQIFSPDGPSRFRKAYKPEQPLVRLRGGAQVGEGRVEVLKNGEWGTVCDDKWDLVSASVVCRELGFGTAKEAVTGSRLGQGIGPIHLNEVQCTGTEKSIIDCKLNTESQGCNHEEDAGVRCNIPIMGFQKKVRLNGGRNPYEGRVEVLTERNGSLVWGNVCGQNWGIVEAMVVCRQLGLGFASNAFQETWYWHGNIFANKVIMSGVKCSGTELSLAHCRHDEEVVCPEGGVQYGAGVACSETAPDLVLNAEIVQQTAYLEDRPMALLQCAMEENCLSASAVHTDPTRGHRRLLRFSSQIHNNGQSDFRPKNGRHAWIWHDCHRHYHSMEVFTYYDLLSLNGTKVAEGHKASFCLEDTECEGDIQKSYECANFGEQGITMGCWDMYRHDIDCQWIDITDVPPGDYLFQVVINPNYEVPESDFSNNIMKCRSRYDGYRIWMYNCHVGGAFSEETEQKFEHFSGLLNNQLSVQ
Outline: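 Rodent LOXL2 is tested under the same conditions as the BSA-supplemented assay: conditioned media plus BSA, with DAP as substrate and Amplex Red detection of H2O2. Species are mouse and rat. IC50 is the geometric mean x/÷ geometric standard deviation from 3 determinations.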

[2] = target: T2, Amine oxidase [copper-containing] 3 (Homo sapiens) (UniProt Q16853); assay: Inhibition of SSAO in human plasma at 30 uM using benzylamine as substrate preincubated for 2 hrs followed by substrate addition measured every 30 secs for 15 minutes by Amplex red dye based fluorescence assay
T2 sequence (whole entry): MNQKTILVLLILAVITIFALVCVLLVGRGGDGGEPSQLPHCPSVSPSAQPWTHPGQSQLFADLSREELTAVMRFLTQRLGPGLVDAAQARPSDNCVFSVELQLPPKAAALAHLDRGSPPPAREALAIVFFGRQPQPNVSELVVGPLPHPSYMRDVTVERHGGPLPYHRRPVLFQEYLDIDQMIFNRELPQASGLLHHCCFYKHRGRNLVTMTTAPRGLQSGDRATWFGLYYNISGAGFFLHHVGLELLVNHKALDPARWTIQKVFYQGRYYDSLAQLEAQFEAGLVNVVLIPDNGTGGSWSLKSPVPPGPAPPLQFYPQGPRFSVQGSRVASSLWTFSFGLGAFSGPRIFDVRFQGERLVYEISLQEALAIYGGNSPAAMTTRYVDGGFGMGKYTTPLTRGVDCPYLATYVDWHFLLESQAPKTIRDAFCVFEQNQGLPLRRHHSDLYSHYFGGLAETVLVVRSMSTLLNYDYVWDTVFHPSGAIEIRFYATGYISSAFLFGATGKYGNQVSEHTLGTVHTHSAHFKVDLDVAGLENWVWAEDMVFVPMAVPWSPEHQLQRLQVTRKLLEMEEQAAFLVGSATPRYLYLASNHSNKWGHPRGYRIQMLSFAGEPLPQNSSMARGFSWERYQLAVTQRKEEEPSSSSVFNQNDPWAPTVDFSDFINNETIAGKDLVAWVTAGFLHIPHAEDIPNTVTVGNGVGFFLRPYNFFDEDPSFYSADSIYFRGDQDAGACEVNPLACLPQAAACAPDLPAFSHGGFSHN

[3] = target: T3, Lysyl oxidase homolog 2 (Homo sapiens, UniProt Q9Y4K0); assay: Inhibition of full length recombinant human LOXL2 expressed in CHO cells assessed as reduction in H2O2 production using DAP as substrate preincubated for 2 hrs followed by substrate addition measured every 2 minutes for 50 minutes in presence of BSA by Amplex red dye based fluorescence assay
T3 sequence (Q9Y4K0 whole entry): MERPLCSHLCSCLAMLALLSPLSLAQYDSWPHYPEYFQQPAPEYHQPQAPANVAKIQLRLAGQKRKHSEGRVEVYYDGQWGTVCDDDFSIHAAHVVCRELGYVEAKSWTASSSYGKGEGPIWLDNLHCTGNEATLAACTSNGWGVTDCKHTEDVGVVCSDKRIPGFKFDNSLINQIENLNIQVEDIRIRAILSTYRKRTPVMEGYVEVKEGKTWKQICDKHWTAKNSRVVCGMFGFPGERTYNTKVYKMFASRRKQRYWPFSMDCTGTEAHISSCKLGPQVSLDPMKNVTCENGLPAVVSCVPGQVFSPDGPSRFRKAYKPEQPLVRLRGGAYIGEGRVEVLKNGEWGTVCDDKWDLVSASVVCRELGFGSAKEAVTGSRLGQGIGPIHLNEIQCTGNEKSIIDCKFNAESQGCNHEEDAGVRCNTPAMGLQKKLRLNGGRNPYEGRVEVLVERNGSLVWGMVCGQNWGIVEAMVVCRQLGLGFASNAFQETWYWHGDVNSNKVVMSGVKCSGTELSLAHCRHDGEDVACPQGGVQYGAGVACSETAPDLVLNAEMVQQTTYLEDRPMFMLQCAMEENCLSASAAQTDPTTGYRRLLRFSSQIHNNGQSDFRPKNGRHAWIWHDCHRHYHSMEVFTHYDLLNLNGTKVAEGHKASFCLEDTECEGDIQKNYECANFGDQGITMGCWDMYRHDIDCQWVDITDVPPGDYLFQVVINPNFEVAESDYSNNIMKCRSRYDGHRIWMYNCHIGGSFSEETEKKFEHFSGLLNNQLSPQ
Outline: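 Serum-free concentrated conditioned medium from CHO cells stably expressing human LOXL2, supplemented with BSA. Compounds preincubated for 2 h (the screening preincubation time). Substrate was 1,5-diaminopentane, and the H2O2 formed was detected with Amplex Red. IC50 given as geometric mean x/÷ geometric SD over N determinations.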

[4] = target: T3, Lysyl oxidase homolog 2; assay: Inhibition of full length recombinant human LOXL2 expressed in CHO cells spiked into human whole blood assessed as reduction in H2O2 production using DAP as substrate preincubated for 2 followed by substrate addition measured every 90 secs for 45 mins by Amplex red dye based fluorescence assay; assay type: cell-based
Outline: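 Human recombinant LOXL2 spiked into human whole blood. Oxidative deamination of 1,5-diaminopentane measured as H2O2 with Amplex Red. IC50 expressed as geometric mean x/÷ geometric SD with N.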

[5] = target: Cytochrome P450 2D6 (Homo sapiens, UniProt P10635); assay: Inhibition of CYP2D6 (unknown origin); assay type: ADME
Cytochrome P450 2D6, sequence (P10635 whole entry): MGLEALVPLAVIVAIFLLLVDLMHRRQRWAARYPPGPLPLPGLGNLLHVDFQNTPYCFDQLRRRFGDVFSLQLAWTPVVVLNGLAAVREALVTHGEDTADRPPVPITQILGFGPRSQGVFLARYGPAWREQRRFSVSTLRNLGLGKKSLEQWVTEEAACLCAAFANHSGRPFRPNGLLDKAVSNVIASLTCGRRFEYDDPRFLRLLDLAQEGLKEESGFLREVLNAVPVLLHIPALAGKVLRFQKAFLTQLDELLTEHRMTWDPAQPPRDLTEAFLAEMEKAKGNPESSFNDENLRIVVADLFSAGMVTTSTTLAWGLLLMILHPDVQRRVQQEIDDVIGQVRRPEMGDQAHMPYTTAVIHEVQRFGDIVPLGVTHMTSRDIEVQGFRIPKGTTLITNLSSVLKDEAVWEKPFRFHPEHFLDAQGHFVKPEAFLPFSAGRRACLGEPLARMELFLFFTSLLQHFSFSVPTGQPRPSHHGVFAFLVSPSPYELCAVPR

pIC50 [1]: 6.87 | inhibition [2]: inactive | pIC50 [3]: 6.72 | pIC50 [4]: 5.84 | pIC50 [5]: < 4.52
Structure (SMILES): NCc1ccnc(Cl)c1
